Assay [1] has as its target T1, Bromodomain-containing protein 4 (Homo sapiens, UniProt O60885). The experiment in a line: Inhibition of HYSGRGK(Ac)GGK(Ac)GLGK(Ac)GGAK(Ac)RHRK(Biotin)-OH binding to recombinant human His6-tagged BRD4 bromodomain 1 (N44 to E168 residues) expressed in Escherichia coli BL21 (DE3) cells measured after 2 hrs by Alphascreen assay.
The target in assay [2] is T1, Bromodomain-containing protein 4. The experiment in a line: Binding affinity to human recombinant His6-tagged BRD4 bromodomain 1 (N44 to E168 residues) expressed in Escherichia coli BL21 (DE3) cells assessed as change in melting temperature at 200 uM incubated for 30 mins by SYPRO orange dye based thermal shift assay. Put shortly: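 Thermal shift assay measuring change in melting temperature of each isolated bromodomain module in the presence of compound versus without.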

For a further assay, the system named is LNCaP C4-2B. The experiment in a line: Antiproliferative activity against AR-positive human C4-2B cells assessed as reduction in cell viability incubated for 96 hrs by cell-titer glo assay. Type of assay: functional, cell-based. Put shortly: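 Prostate cancer cells treated across a concentration range; viability read by CellTiter-Glo luminescence; experiments in triplicate; IC50 derived from the dose–response curves.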

The subject of the next assay is VCaP. The experiment in a line: cells. The conditions noted are these: Homo sapiens, 144 h, read-out: INH.
Assay [3] deals with T1, Bromodomain-containing protein 4. The experiment in a line: Inhibition of BRD4 bromodomain 1 (unknown origin) by fluorescence polarization assay.

As usually defined, the IC50 is the concentration that gives 50% inhibition. The ΔTm is the change in melting temperature against a reference sample. Consider `CCCn1c(-c2cc(Br)c3onc(C)c3c2)nc2ccc(N3CCOCC3)cc21`, for which the IC50 in assay [1] was 1800 nM. Also, the ΔTm in assay [2] worked out at 6.2 °C.

`COc1ccc(Cl)cc1S(=O)(=O)Nc1cc2c(C)noc2cc1C`: the IC50 in assay [1] worked out at 1050 nM. Further, the ΔTm in assay [2] stood at 6.5 °C. On the same counts, the results for `Cc1cc2onc(C)c2cc1NS(=O)(=O)c1ccc(Cl)cc1` are more than 20000 nM and 1 °C. Regarding `COc1ccc(Br)cc1S(=O)(=O)Nc1cc2c(C)noc2cc1OCC(=O)NCCNC(C)=O`, the IC50 in assay [1] was found to be 750 nM. Further, the ΔTm in assay [2] stood at 5.4 °C. As for `COc1ccc(Br)cc1S(=O)(=O)Nc1cc2c(C)noc2cc1OCC(=O)NCCN1CCOCC1`, the 50% inhibitory concentration (IC50) in assay [1] came to 2270 nM. Further, the ΔTm in assay [2] came to 4.8 °C. On the same counts, the results for `Cc1cc2onc(C)c2cc1NS(=O)(=O)c1ccccc1Cl` are 1590 nM and 5.2 °C. On the same counts, the results for `CCCOc1cc2onc(C)c2cc1NS(=O)(=O)c1cc(Br)ccc1OC` are 420 nM and 6 °C. On the same counts, the results for `Cc1cc2onc(C)c2cc1NS(=O)(=O)c1ccc(F)cc1` are 9820 nM and 2 °C. As for `COCCn1c(-c2ccc3onc(C)c3c2)nc2ccc(N3CCOCC3)cc21`, the IC50 in assay [1] was 4420 nM. In assay [2], the ΔTm was found to be 5 °C. On the same counts, the results for `COc1ccc(Br)cc1S(=O)(=O)Nc1cc2c(C)noc2cc1OCC(=O)O` are 580 nM and 6.2 °C. On to `CCCCn1c(-c2ccc3onc(C)c3c2)nc2ccc(N3CCOCC3)cc21`, for which the IC50 in assay [1] came to 1160 nM. The ΔTm in assay [2] turned out to be 5.9 °C.

`COc1cc2onc(C)c2cc1NS(=O)(=O)c1cc(C)ccc1OC`: in assay [1], the IC50 stood at 470 nM. Further, the ΔTm in assay [2] came out at 7.8 °C. On to `CCC(C)n1c(-c2ccc3onc(C)c3c2)nc2ccc(N3CCOCC3)cc21` (stereo not drawn), for which, in assay [1], the IC50 is 3620 nM. Also, the ΔTm in assay [2] was 4.8 °C. Take `CCCCn1c(-c2cc(Br)c3onc(C)c3c2)nc2ccc(N3CCOCC3)cc21`: the IC50 in assay [1] was 520 nM. Further, in assay [2], the ΔTm amounted to 7.2 °C.

As to `Cc1cc2onc(C)c2cc1NS(=O)(=O)C1CCCCC1`, the IC50 in assay [1] worked out at 2240 nM. In addition, the ΔTm in assay [2] is 4.5 °C. On to `CNC(=O)c1ccc(N2C(=S)N(c3ccc(C#N)c(C(F)(F)F)c3)C(=O)C2(C)C)cc1F` [ENZALUTAMIDE], for which the IC50 in the assay with LNCaP C4-2B is 18000 nM. For the same compound, the inhibition at 33 µM in the assay with VCaP is 50%. Regarding `CCCS(=O)(=O)Nc1cc2c(C)noc2cc1C`, in assay [1], the 50% inhibitory concentration (IC50) turned out to be 2470 nM. In addition, in assay [2], the ΔTm amounted to 4.5 °C. On the same counts, the results for `CCCCS(=O)(=O)Nc1cc2c(C)noc2cc1C` are 2550 nM and 5 °C. As to `Cc1cc2onc(C)c2cc1NS(=O)(=O)c1ccccc1Br`, the IC50 in assay [1] was found to be 1840 nM. In addition, the ΔTm in assay [2] was found to be 4.4 °C. On the same counts, the results for `COc1ccc(Br)cc1S(=O)(=O)Nc1cc2c(C)noc2cc1C` are 620 nM and 7.5 °C. On the same counts, the results for `CCS(=O)(=O)Nc1cc2c(C)noc2cc1C` are 5300 nM and 3 °C. On the same counts, the results for `Cc1cc2onc(C)c2cc1NS(=O)(=O)C1CCCC1` are 3050 nM and 5 °C. In turn, `CCOC(=O)C[C@@H]1N=C(c2ccc(Cl)cc2)c2cc(OC)ccc2-n2c(C)nnc21` gave an IC50 in assay [3] of 631 nM.

Consider `CCNC(=O)COc1cc2onc(C)c2cc1NS(=O)(=O)c1cc(Br)ccc1OC`, for which the IC50 in assay [1] turned out to be 1600 nM. The ΔTm in assay [2] stood at 5.1 °C. Regarding `Cc1noc2ccc(-c3nc4ccc(N5CCOCC5)cc4n3CC3CCCCC3)cc12`, in assay [1], the IC50 was 180 nM. Besides, the ΔTm in assay [2] worked out at 5.4 °C. As to `COc1cc2onc(C)c2cc1NS(=O)(=O)c1cc(Cl)ccc1OC`, in assay [1], the IC50 stood at 160 nM. The ΔTm in assay [2] worked out at 8.7 °C. `COc1ccc(Br)cc1S(=O)(=O)Nc1cc2c(C)noc2cc1O`: the IC50 in assay [1] came out at 230 nM. Moreover, the ΔTm in assay [2] is 9.2 °C. On the same counts, the results for `CCCn1c(-c2ccc3onc(C)c3c2)nc2ccc(N3CCOCC3)cc21` are 1370 nM and 6.5 °C.

For the compound `Cc1cc2onc(C)c2cc1NS(=O)(=O)c1ccc([N+](=O)[O-])cc1`, the IC50 in assay [1] is more than 20000 nM. Further, the shift in melting temperature (ΔTm) in assay [2] worked out at 0.5 °C. On the same counts, the results for `COc1ccc(S(=O)(=O)Nc2cc3c(C)noc3cc2C)cc1` are more than 20000 nM and 1.5 °C. On the same counts, the results for `COc1cc2onc(C)c2cc1NS(=O)(=O)c1cc(Cl)ccc1Cl` are 440 nM and 7.3 °C. As for `Cc1cc2onc(C)c2cc1NS(=O)(=O)c1c(Cl)cccc1Cl`, in assay [1], the IC50 is more than 20000 nM. Further, the thermal shift (ΔTm) in assay [2] worked out at 1.1 °C. On the same counts, the results for `Cc1cc2onc(C)c2cc1NS(=O)(=O)c1cc(Cl)ccc1Cl` are 2350 nM and 5 °C. On the same counts, the results for `COc1ccc(OC)c(S(=O)(=O)Nc2cc3c(C)noc3cc2C)c1` are 10700 nM and 2 °C. With `COC(=O)c1ccccc1S(=O)(=O)Nc1cc2c(C)noc2cc1C`, the half-inhibitory concentration (IC50) in assay [1] was determined as 6930 nM. Also, in assay [2], the ΔTm was 3 °C. On the same counts, the results for `Cc1cc2onc(C)c2cc1NS(=O)(=O)c1ccccc1C(=O)O` are 5810 nM and 3.8 °C. Turning to `COc1ccc(C)cc1S(=O)(=O)Nc1cc2c(C)noc2cc1C`, the IC50 in assay [1] came out at 2130 nM. Moreover, the ΔTm in assay [2] was determined as 4.6 °C. On the same counts, the results for `Cc1noc2c(Br)cc(-c3nc4ccc(N5CCOCC5)cc4n3CC3CC3)cc12` are 2360 nM and 6 °C.

In the case of `COc1ccccc1S(=O)(=O)Nc1cc2c(C)noc2cc1C`, in assay [1], the IC50 came to 830 nM. Besides, in assay [2], the ΔTm was 6.6 °C.

As to `Cc1noc2ccc(-c3nc4ccc(N5CCOCC5)cc4n3Cc3ccccc3)cc12`, the IC50 in assay [1] amounted to 1670 nM. Besides, the ΔTm in assay [2] was 6 °C. Turning to `CCOc1cc2onc(C)c2cc1NS(=O)(=O)c1cc(Br)ccc1OC`, in assay [1], the IC50 is 150 nM. In addition, the ΔTm in assay [2] was 9.2 °C. On the same counts, the results for `Cc1noc2c(Br)cc(-c3nc4ccc(N5CCOC[C@@H]5C)cc4n3CC3CCCCC3)cc12` are 320 nM and 7.2 °C.

Regarding `Cc1cc2onc(C)c2cc1NS(=O)(=O)c1cccc(Cl)c1Cl`, in assay [1], the IC50 was 3550 nM. Further, in assay [2], the ΔTm was 4 °C. Turning to `COc1cc2onc(C)c2cc1NS(=O)(=O)c1ccccc1Cl`, the IC50 in assay [1] stood at 220 nM. For the same compound, the ΔTm in assay [2] came out at 7.8 °C. With `Cc1cc2onc(C)c2cc1NS(=O)(=O)c1ccccc1`, the IC50 in assay [1] came to 4960 nM. For the same compound, the ΔTm in assay [2] is 2 °C. On the same counts, the results for `COCCn1c(-c2cc(Br)c3onc(C)c3c2)nc2ccc(N3CCOCC3)cc21` are more than 20000 nM and 4.5 °C. As to `Cc1noc2ccc(-c3nc4ccc(N5CCOCC5)cc4n3CC3CC3)cc12`, in assay [1], the IC50 came to 1410 nM. The ΔTm in assay [2] came to 6.5 °C.

(Values after ChEMBL document CHEMBL4765238, “Structure-Based Discovery and Optimization of Benzo[ d]isoxazole Derivatives as Potent and Selective BET Inhibitors for Potential Treatment of Castration-Resistant Prostate Cancer (CRPC)” (J Med Chem, 2018).)
